# Reference: ChEMBL document CHEMBL1149742, “Displacement activity of bisbenzylisoquinoline alkaloids at striatal 3H-SCH 23390 and 3H-raclopride binding sites” (J Nat Prod, 1992)
# pIC50: −log10 of the molar value.
# Key:
# D(1A) dopamine receptor = D(1A) dopamine receptor (Rattus norvegicus, UniProt P18901); experiment: Displacement of [3H]SCH23390 from dopamine D1 receptor in Wistar rat striatal membrane by liquid scintillation counting; assay type: cell membranes, Striatum
# Summary of the method: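 Striata from male Wistar rats (200–250 g) homogenized in 50 mM Tris-HCl pH 7.4, centrifuged twice at 20,000 g, resuspended in Tris-Mg buffer (5 mM MgSO4, 0.5 mM EDTA, 0.02% ascorbic acid). 100 µg protein incubated 1 h at 25° with 0.25 nM [3H]SCH 23390 (final), compounds at 6 or 11 concentrations 10^-9–10^-4 M. Nonspecific binding with 30 µM SK&F 38393. GF/B filtration. IC50 with 95% confidence limits by Litchfield–Wilcoxon, 4–8 determinations per concentration.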
# D(2) dopamine receptor = D(2) dopamine receptor (Rattus norvegicus, UniProt P61169); experiment: Displacement of [3H]raclopride from dopamine D2 receptor in Wistar rat striatal membrane by liquid scintillation counting; assay type: cell membranes, Striatum
# Summary of the method: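 Male Wistar rat (200–250 g) striatal membranes, centrifuged four times at 20,000 g, resuspended in Tris-ions buffer (120 mM NaCl, 5 mM KCl, 1 mM CaCl2, 1 mM MgCl2, 0.1% ascorbic acid, pH 7.4). 200 µg protein incubated 1 h at 25° with 0.5 nM [3H]raclopride (final), compounds at 6 or 11 concentrations 10^-9–10^-4 M. Nonspecific binding with 50 µM apomorphine. GF/B filtration. IC50 by Litchfield–Wilcoxon, 4–8 determinations per concentration.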
# Rattus norvegicus = organism: Rattus norvegicus; experiment: Selectivity ratio of IC50 for dopamine D1 receptor in Wistar rat striatal membrane to IC50 for dopamine D2 receptor in Wistar rat striatal membrane; assay type: cell membranes
# Sequence of D(1A) dopamine receptor (P18901 whole entry): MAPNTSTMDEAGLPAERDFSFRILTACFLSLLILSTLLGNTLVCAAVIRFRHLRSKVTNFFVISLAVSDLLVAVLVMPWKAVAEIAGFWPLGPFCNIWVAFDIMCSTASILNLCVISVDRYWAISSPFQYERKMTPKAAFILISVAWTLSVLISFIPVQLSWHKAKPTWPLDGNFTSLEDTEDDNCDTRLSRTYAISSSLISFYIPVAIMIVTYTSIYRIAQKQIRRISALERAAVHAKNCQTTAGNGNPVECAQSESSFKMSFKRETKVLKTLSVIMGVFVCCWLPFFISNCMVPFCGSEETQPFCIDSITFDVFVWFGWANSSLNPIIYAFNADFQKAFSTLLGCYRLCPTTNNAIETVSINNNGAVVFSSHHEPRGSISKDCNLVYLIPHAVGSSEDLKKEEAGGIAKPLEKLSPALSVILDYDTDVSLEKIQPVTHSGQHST
# Sequence of D(2) dopamine receptor (P61169 whole entry): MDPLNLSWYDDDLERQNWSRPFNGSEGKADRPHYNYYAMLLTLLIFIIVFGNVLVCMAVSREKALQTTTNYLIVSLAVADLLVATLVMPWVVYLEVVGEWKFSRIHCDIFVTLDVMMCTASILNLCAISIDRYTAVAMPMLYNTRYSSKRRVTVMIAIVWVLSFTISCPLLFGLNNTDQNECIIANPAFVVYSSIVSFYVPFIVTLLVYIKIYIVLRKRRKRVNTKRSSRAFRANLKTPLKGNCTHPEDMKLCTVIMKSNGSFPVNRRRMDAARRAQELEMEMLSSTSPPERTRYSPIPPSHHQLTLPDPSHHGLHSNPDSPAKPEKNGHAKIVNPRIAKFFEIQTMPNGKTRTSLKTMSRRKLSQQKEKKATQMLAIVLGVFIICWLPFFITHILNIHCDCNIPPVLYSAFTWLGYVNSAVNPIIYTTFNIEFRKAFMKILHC
pIC50 (D(1A) dopamine receptor),pIC50 (D(2) dopamine receptor),Ratio IC50 (Rattus norvegicus),Structure (SMILES)
4.41,4.55,1.4,COc1ccc2cc1Oc1ccc(cc1)C[C@H]1c3c(cc(OC)c(OC)c3Oc3cc4c(cc3OC)CCN(C)[C@@H]4C2)CCN1C
< 4.00,4.09,> 1.2,COc1ccc(C[C@H]2c3c(cc(OC)c4c3Oc3cc5c(cc3O4)CCN(C)C5=O)CCN2C)cc1-c1cc(C=O)ccc1O
5.25,7.57,207,COc1cc2c(cc1O)[C@@H](Cc1ccc(OC)c(Oc3ccc(C[C@H]4c5cc(O)c(OC)cc5CCN4C)cc3)c1)N(C)CC2
< 4.52,5.00,> 3,COc1cc2c(cc1Oc1c(O)c(OC)cc3c1[C@H](Cc1ccc(OC)c(-c4cc(C=O)ccc4O)c1)N(C)CC3)C(=O)N(C)CC2
5.25,5.84,3.9,COc1cc2c(cc1OC)[C@@H](Cc1ccc(Oc3cc(C[C@H]4c5cc(OC)c(OC)cc5CCN4C)ccc3OC)cc1)N(C)CC2
< 4.00,< 4.00,,COc1cc2c(cc1OC)[C@@H](Cc1ccc(OC)c(Oc3ccc(C[C@H]4NCCc5cc(OC)c(OC)cc54)cc3)c1)N(C)CC2
4.04,4.79,5.6,COc1cc2c3cc1Oc1c(O)c(OC)cc4c1[C@@H](C(=O)c1ccc(O)c(c1)-c1cc(ccc1OC)C[C@H]3N(C)CC2)N(C)CC4
5.98,6.52,3.5,COc1cc2c(cc1O)[C@@H](Cc1ccc(O)c(Oc3ccc(C[C@H]4c5cc(O)c(OC)cc5CCN4C)cc3)c1)N(C)CC2

# The next lines start with the compound.
Structure (SMILES),pIC50 (D(1A) dopamine receptor),pIC50 (D(2) dopamine receptor),Ratio IC50 (Rattus norvegicus)
COc1ccc2cc1Oc1ccc(cc1)C[C@H]1c3cc(c(OC)cc3CCN1C)Oc1c(OC)c(OC)cc3c1[C@@H](C2)N(C)CC3,4.48,6.17,49.6
COc1cc2c(cc1OC)[C@@H](Cc1ccc(Oc3cc(C[C@@H]4c5cc(OC)c(OC)cc5CCN4C)ccc3OC)cc1)N(C)CC2,< 4.00,< 4.00,
COc1ccc(C=O)cc1Oc1ccc(C[C@H]2c3c(cc(OC)c(OC)c3Oc3cc4c(cc3OC)CCN(C)C4=O)CCN2C)cc1,< 4.52,< 4.52,
COc1cc2c3cc1Oc1c(O)c(OC)cc4c1[C@H](Cc1ccc(OC)c(c1)-c1cc(ccc1O)C(=O)[C@H]3N(C)CC2)N(C)CC4,4.95,5.56,4
COc1ccc2cc1Oc1ccc(cc1)C[C@@H]1c3c(cc(OC)c(O)c3Oc3cc4c(cc3OC)CCN(C)[C@H]4C2)CCN1C (racemic),4.81,4.18,0.2
COc1cc2c3cc1Oc1c(O)c(OC)cc4c1[C@H](Cc1ccc(OC)c(c1)-c1cc(ccc1O)C[C@H]3N(C)CC2)N(C)CC4,< 4.00,5.50,31.4
